Measurements taken from ChEMBL document CHEMBL1933056, “Cytotoxic potential of novel 6,7-dimethoxyquinazolines” (Eur J Med Chem, 2012).
The source made the active and inactive calls. The calls are words filed in the database; no cut-off is given here.

How the values were obtained:
[1] = tested on: HCT-116; assay: Cytotoxicity against p53-positive human HCT116 cells at 10 uM after 72 hrs by MTT assay; assay type: functional
[2] = tested on: HCT-116; assay: Cytotoxicity against p53-deficient human HCT116 cells at 10 uM after 72 hrs by MTT assay; assay type: functional
[3] = tested on: HEY; assay: Cytotoxicity against human HEY cells at 10 uM after 72 hrs by MTT assay; assay type: functional
Procedure, shortened: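 Single-concentration MTT screen, continuous 72 h exposure at 10 µM (diluted from a 10 mM DMSO stock). MTT was added at 0.5 mg/mL final for 4 h at 37 °C, the formazan was dissolved in DMSO and absorbance read at 570 nm. Result given as % cells killed, (1 − A/C) × 100, done in triplicate. HEY cells were grown in RPMI 1640 with 10% FBS and 2 mM glutamine.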

[4] = tested on: HCT-116; assay: Cytotoxicity against p53-positive human HCT116 cells after 72 hrs by MTT assay; assay type: functional, cell-based; settings: HCT-116, 72 h
Procedure, shortened: (§1)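 Cells seeded, allowed to attach, then exposed to the drug continuously for 72 h over multiple doses. MTT was added at 0.5 mg/mL final for 4 h at 37 °C, solubilized in DMSO and read at 570 nm. Inhibition = (1 − A/C) × 100. IC50 was taken from a plot of log concentration versus % inhibition, assays in triplicate, with SD from at least three independent experiments.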

[5] = tested on: HCT-116; assay: Cytotoxicity against p53-deficient human HCT116 cells after 72 hrs by MTT assay; assay type: functional, cell-based; settings: HCT-116, 72 h; procedure, shortened: as §1
[6] = tested on: HCT-116; assay: Anticlonogenic activity against p53-positive human HCT116 cells assessed as inhibition of colony formation at 0.1 to 20 uM after 24 hrs by crystal violet staining-based microscopic analysis; assay type: functional, cell-based
Procedure, shortened: (§2)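 Cells plated at 100 cells/well and left to attach overnight. Serial compound dilutions were applied for 24 h, followed by a PBS wash and culture in drug-free medium for 8-10 days until colonies formed. Colonies were fixed in 1% glutaraldehyde for 30 min, stained with 2% crystal violet for 30 min, imaged and counted. Values are the mean of at least three independent experiments.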

[7] = tested on: HCT-116; assay: Anticlonogenic activity against p53-deficient human HCT116 cells assessed as inhibition of colony formation at 0.1 to 20 uM after 24 hrs by crystal violet staining-based microscopic analysis; assay type: functional, cell-based; procedure, shortened: as §2
[8] = tested on: HCT-116; assay: Growth inhibition of p53-positive human HCT116 cells at > 5 uM after 24 hrs by crystal violet staining-based microscopic analysis; assay type: functional, cell-based; procedure, shortened: as §2
[9] = tested on: HCT-116; assay: Growth inhibition of p53-deficient human HCT116 cells at > 5 uM after 24 hrs by crystal violet staining-based microscopic analysis; assay type: functional, cell-based; procedure, shortened: as §2
[10] = tested on: HCT-116; assay: Induction of cell cycle arrest in p53-deficient human HCT116 cells assessed as accumulation at G0/G1 phase at 1 uM after 24 hrs by flow cytometric analysis (reference value: 60%); assay type: functional
[11] = tested on: HCT-116; assay: Induction of cell cycle arrest in p53-deficient human HCT116 cells assessed as accumulation at S phase at 1 uM after 24 hrs by flow cytometric analysis (reference value: 13.5%); assay type: functional
[12] = tested on: HCT-116; assay: Induction of cell cycle arrest in p53-deficient human HCT116 cells assessed as accumulation at G2/M phase at 1 uM after 24 hrs by flow cytometric analysis (reference value: 24.5%); assay type: functional
[13] = tested on: HCT-116; assay: Induction of cell cycle arrest in p53-deficient human HCT116 cells assessed as accumulation at G0/G1 phase at 1 uM after 48 hrs by flow cytometric analysis (reference value: 60%); assay type: functional
[14] = tested on: HCT-116; assay: Induction of cell cycle arrest in p53-deficient human HCT116 cells assessed as accumulation at S phase at 1 uM after 48 hrs by flow cytometric analysis (reference value: 13.5%); assay type: functional
[15] = tested on: HCT-116; assay: Induction of cell cycle arrest in p53-deficient human HCT116 cells assessed as accumulation at G2/M phase at 1 uM after 48 hrs by flow cytometric analysis (reference value: 24.5%); assay type: functional
[16] = tested on: HCT-116; assay: Growth inhibition of p53-positive human HCT116 cells at > 1 uM after 24 hrs by crystal violet staining-based microscopic analysis; assay type: functional, cell-based; procedure, shortened: as §2
[17] = tested on: HCT-116; assay: Growth inhibition of p53-deficient human HCT116 cells at > 1 uM after 24 hrs by crystal violet staining-based microscopic analysis; assay type: functional, cell-based; procedure, shortened: as §2

## COc1cc2nc(Cc3ccccc3Cl)[nH]c(=O)c2cc1OC
[1]
  Activity: 59%
[2]
  Activity: 50%
[3]
  Activity: 35%
[4]
  IC50: 9 µM
[5]
  IC50: > 10 µM

## COc1cc2nc(-c3cccc(Cl)c3)nc(N=[N+]=[N-])c2cc1OC
[1]
  Activity: 56%
[2]
  Activity: 45%
[3]
  Activity: 35%
[4]
  IC50: 10 µM
[5]
  IC50: 10 µM

## COc1cc2nc(Cc3ccc(Cl)cc3)[nH]c(=O)c2cc1OC
[1]
  Activity: 63%
[2]
  Activity: 57%
[3]
  Activity: 49%
[4]
  IC50: 9 µM
[5]
  IC50: > 10 µM

## COc1cc2nc(Nc3ccc([N+](=O)[O-])cc3)nc(N)c2cc1OC
[1]
  Activity: 42%
[2]
  Activity: 22%
[3]
  Activity: 4%

## COc1ccc(NCc2nc3cc(OC)c(OC)cc3c(=O)[nH]2)cc1
[1]
  Activity: 38%
[2]
  Activity: 22%
[3]
  Activity: 19%

## COc1cc2nc(-c3ccccc3Cl)nc(N)c2cc1OC
[1]
  Activity: 18%
[3]
  Activity: 4%

## COc1ccc(-c2nc(N)c3cc(OC)c(OC)cc3n2)cc1
[1]
  Activity: 21%
[2]
  Activity: 42%
[3]
  Activity: 17%

## COc1cc2nc(-c3cccc(Cl)c3)nc(N)c2cc1OC
[1]
  Activity: 19%
[2]
  Activity: 2%
[3]
  Activity: 3%

## CCCCn1c(-c2ccc(NC(C)=O)cc2)nc2cc(OC)c(OC)cc2c1=O
[1]
  Activity: 19%
[2]
  Activity: 17%
[3]
  Activity: 6%

## CCCCn1c(-c2ccc(NS(C)(=O)=O)cc2)nc2cc(OC)c(OC)cc2c1=O
[1]
  Activity: 6%
[2]
  Activity: 4%
[3]
  Activity: 0.5%

## CCCCn1c(-c2cccc(NS(C)(=O)=O)c2)nc2cc(OC)c(OC)cc2c1=O
[1]
  Activity: 26%
[2]
  Activity: 27%
[3]
  Activity: 9%

## COc1cc2nc(-c3ccc(C)cc3)nc(N=[N+]=[N-])c2cc1OC
[1]
  Activity: 47%
[2]
  Activity: 66%
[3]
  Activity: 29%
[4]
  IC50: 8 µM
[5]
  IC50: 9 µM

## COc1cc2nc(-c3cccc(C)c3)nc(N)c2cc1OC
[1]
  Activity: 20%
[2]
  Activity: 27%
[3]
  Activity: 6%

## COc1ccc(-c2nc(N=[N+]=[N-])c3cc(OC)c(OC)cc3n2)cc1
[1]
  Activity: 58%
[2]
  Activity: 48%
[3]
  Activity: 42%
[4]
  IC50: 10 µM
[5]
  IC50: 7 µM

## CCCCn1c(-c2ccc(-c3nnn[nH]3)cc2)nc2cc(OC)c(OC)cc2c1=O
[1]
  Activity: 15%
[2]
  Activity: 8%
[3]
  Activity: 2%

## COc1cc2nc(-c3ccccc3Cl)nc(N=[N+]=[N-])c2cc1OC
[1]
  Activity: 50%
[2]
  Activity: 63%
[3]
  Activity: 43%
[4]
  IC50: 8 µM
[5]
  IC50: > 10 µM

## COc1cccc(-c2nc(N=[N+]=[N-])c3cc(OC)c(OC)cc3n2)c1
[1]
  Activity: 25%
[2]
  Activity: 24%
[3]
  Activity: 13%

## COc1cc2nc(Nc3ccccc3-c3ccccc3NS(C)(=O)=O)nc(N)c2cc1OC
[1]
  Activity: 95%
[2]
  Activity: 95%
[3]
  Activity: 94%
[4]
  IC50: 6 µM
[5]
  IC50: 5 µM
[6]
  Activity: Active
[7]
  Activity: Active
[8]
  growth inhibition (GI): Active
[9]
  growth inhibition (GI): Active
[10]
  Activity: 61%
[11]
  Activity: 14%
[12]
  Activity: 23%
[13]
  Activity: 54.5%
[14]
  Activity: 9%
[15]
  Activity: 34.5%

## COc1cccc(-c2nc(N)c3cc(OC)c(OC)cc3n2)c1
[1]
  Activity: 19%
[2]
  Activity: 20%
[3]
  Activity: 7%

## CCCCn1c(-c2cccc(-c3nnn[nH]3)c2)nc2cc(OC)c(OC)cc2c1=O
[1]
  Activity: 13%
[2]
  Activity: 3%
[3]
  Activity: 4%

## COc1ccc(-c2nc3cc(OC)c(OC)cc3c(=O)[nH]2)cc1
[1]
  Activity: 10%
[2]
  Activity: 3%
[3]
  Activity: 2%

## COc1cc2nc(-c3cccc(Cl)c3)[nH]c(=O)c2cc1OC
[1]
  Activity: 35%
[2]
  Activity: 37%
[3]
  Activity: 42%

## COc1cc2nc(-c3ccc(C)cc3)nc(N)c2cc1OC
[1]
  Activity: 5%
[2]
  Activity: 16%
[3]
  Activity: 2%

## COc1cc2nc(CNc3ccc(NS(C)(=O)=O)cc3)[nH]c(=O)c2cc1OC
[1]
  Activity: 28%
[2]
  Activity: 14%
[3]
  Activity: 9%

## COc1cc2nc(CNc3ccc(C(=O)O)cc3)[nH]c(=O)c2cc1OC
[1]
  Activity: 30%
[2]
  Activity: 8%
[3]
  Activity: 0.5%

## COc1cc2nc(-c3cccc(NC(C)=O)c3)[nH]c(=O)c2cc1OC
[1]
  Activity: 16%
[2]
  Activity: 22%
[3]
  Activity: 12%

## COc1cc2nc(Cc3cccc4ccccc34)[nH]c(=O)c2cc1OC
[1]
  Activity: 80%
[2]
  Activity: 79%
[3]
  Activity: 66%
[4]
  IC50: 1.7 µM
[5]
  IC50: 0.7 µM
[6]
  Activity: Active
[7]
  Activity: Active
[16]
  growth inhibition (GI): Active
[17]
  growth inhibition (GI): Active

## COc1cc2nc(CNc3cccc(NS(C)(=O)=O)c3)[nH]c(=O)c2cc1OC
[1]
  Activity: 34%
[2]
  Activity: 31%
[3]
  Activity: 23%

## COc1cc2nc(-c3cccc(C)c3)nc(N=[N+]=[N-])c2cc1OC
[1]
  Activity: 55%
[2]
  Activity: 71%
[3]
  Activity: 42%
[4]
  IC50: 9 µM
[5]
  IC50: > 10 µM
